According to PubChem BioAssay:
Results filed as inconclusive are left out.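 How the source made its calls, unless noted: active means cell viability at or below a set limit in both duplicate runs, the limit being the all-compound median minus 4 SD (cut at about 23% in these data, passing the limit was not always enough); inconclusive means no clear call, values can overlap the other calls; inactive means the rest.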

Columns and labels:
[1] = OD615 S. cerevisiae growth inhibition, permissive medium, pilot counter-assay, permissive growth control for S. cerevisiae lifespan shortening project (AID 705;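 active means growth inhibition above 25% in both replicates, a cutoff set 3 SD above the mean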); settings: OD615, 24 h, at 10 µM, stronger effect = higher value
Summary of the method: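 System: engineered DeaD yeast; Medium: permissive raffinose/galactose medium; Compound dosing: 10 µM single dose, 0.25% DMSO; Incubation: 4 h cell pre-growth, 24 h exposure at 30 °C; Technique: OD at 615 nm; Evaluation: growth inhibition from lowered OD615 after 24 h.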

[2] = Restrictive medium S. cerevisiae growth inhibition, OD615, pilot screen of yeast lifespan reduction project, restrictive growth control (AID 706;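 active means growth inhibition above a set limit, 3 SD over mean compound inhibition, in both replicates, cut at about 43% in these data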;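 further: modified DeaD lifespan yeast strain shifted to restrictive glucose medium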); settings: OD615, 48 h, at 10 µM, stronger effect = higher value
Summary of the method: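 Material: modified S. cerevisiae; buffer or medium: CSMM-D glucose medium; doses: one concentration, 10 µM final, 0.25% DMSO; incubation: 48 h compound exposure at 30 °C; detection: optical density at 615 nm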

[3] = viability gain of MRP-1-high H69AR cells under doxorubicin, pilot screen, MRP-1 activator project, CellTiter-Glo, duplicate (AID 807;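 active means viability increase at or above a cutoff of the median across tested compounds plus 3 SD, cut at about 8.5% in these data, passing the limit was not always enough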;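 further: compound pretreatment 18-22 h then 72 h combined with doxorubicin; 0% = doxorubicin alone and 100% = vehicle without doxorubicin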); settings: H69AR viability with doxorubicin, CellTiter-Glo luminescence; at 10 µM; stronger effect = higher value
[4] = growth suppression of beta-catenin knockout HCT116, pilot screen, human colon tumor cells (AID 823); settings: CellTiter-Glo, 60 h, at 10 µM, stronger effect = lower value;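 further: 0% = wells killed by 20 µM Hyamine and 100% = untreated DMSO cell wells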
[5] = growth suppression of PTEN-deleted HCT116, pilot screen, cell-based, HCT116 clonal line, CellTiter-Glo (AID 824;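 active means viability at or below 27.92% in each of two runs, the all-compound median minus 4 SD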;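 further: 0% = 20 µM Hyamine control and 100% = vehicle cell control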); settings: 60 h, at 10 µM, stronger effect = lower value
[6] = inhibitors of the yeast RAM network, pilot screen, dse1pr::URA3 reporter, 5-FOA selection (AID 869;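 active means inhibition over a set limit, the all-compound mean plus 3 SD, in both replicate runs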;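 further: 0% = DMSO wells with no growth and 100% = 10 µM 1-NA-PP1 with full growth; RAM network block rescues cells from 5-FOA so hits raise OD615 growth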); settings: S. cerevisiae dse1pr::URA3 5-FOA growth, OD615, 2 d; at 10 µM; stronger effect = higher value; strain carries analog-sensitive mutant Cbk1 kinase
[7] = RAM signaling pathway blockade in yeast – S. cerevisiae, Pdr1DBD-CYC8 efflux-inhibited sensitized strain, primary screen (AID 1298;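 active means RAM network inhibition above 8.4% in each of two replicates, 3 SD over the compound average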;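 further: 0% = DMSO untreated cells without growth and 100% = 10 µM 1-NA-PP1 full growth; higher means more yeast growth rescued from 5-FOA killing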); settings: S. cerevisiae cbk1-as DSE1-URA3 strain, 5-FOA growth OD615, 2 d; at 50 µM; stronger effect = higher value

O=C(O)c1ccc(NC(=O)C2C3CCC(C3)C2C(=O)O)cc1 (configuration not stated)
inactive: growth inhibition [1] 7% | growth inhibition [2] -0.915% | viability increase [3] -0.12% | viability [4] 101% | viability [5] 98.8% | inhibition [6] 0.345% | RAM network inhibition [7] 0.46%

CN(C)S(=O)(=O)c1ccc2c(c1)c(=O)c(C(=O)N1CCOCC1)cn2C
inactive: growth inhibition [1] -8.25% | growth inhibition [2] 2.44% | viability increase [3] 0.13% | viability [4] 103% | viability [5] 89.4% | inhibition [6] 1.79% | RAM network inhibition [7] -0.67%

COc1cccc(C2CC(=O)N3CN(c4cccc(Cl)c4C)CSC3=C2C#N)c1OC (configuration not stated)
inactive: growth inhibition [1] 5.33% | growth inhibition [2] 19.4% | viability increase [3] -4.11% | viability [4] 73.2% | viability [5] 63.9% | inhibition [6] 3.38% | RAM network inhibition [7] 7.39%

Cn1c(Cn2c(=O)sc3ccccc32)nnc1SCC(=O)N1CCc2ccccc21
inactive: growth inhibition [1] -8.97% | growth inhibition [2] -4.5% | viability increase [3] -1.09% | viability [4] 86.1% | viability [5] 92.6% | inhibition [6] 2.98% | RAM network inhibition [7] 2.79%

CCCCOC(=O)CSc1nnc(N)s1
inactive: growth inhibition [1] -4.92% | growth inhibition [2] -1.45% | viability increase [3] -0.86% | viability [4] 105% | viability [5] 96.5% | inhibition [6] 0.205% | RAM network inhibition [7] 6.89%

COC(=O)C1=C(C)N(C)C(C)=C(C(=O)OC)C1c1cccc(Br)c1
inactive: growth inhibition [1] -16.7% | growth inhibition [2] 0.915% | viability increase [3] 0.06% | viability [4] 72% | viability [5] 67.4% | inhibition [6] 0.57% | RAM network inhibition [7] 9.03%

CCOc1ccccc1N(CC(=O)Nc1ccccc1C(=O)O)S(C)(=O)=O
inactive: growth inhibition [1] -15.5% | growth inhibition [2] -9.54% | viability increase [3] 0.9% | viability [4] 97.5% | viability [5] 85.1% | inhibition [6] 0.11% | RAM network inhibition [7] 5.86%

Cc1nnc(Sc2nc3c(c(=O)[nH]c(=O)n3C)n2CCCc2ccccc2)s1
inactive: growth inhibition [1] -8.19% | growth inhibition [2] -13.4% | viability increase [3] -2.42% | viability [4] 95.1% | viability [5] 94.7% | inhibition [6] 1.21% | RAM network inhibition [7] 2.87%

Cc1cc(C(=O)Nc2nnc(C3CCCCC3)s2)cs1
inactive: growth inhibition [1] -9.12% | growth inhibition [2] 1.04% | viability increase [3] 1.38% | viability [4] 94.7% | viability [5] 101% | inhibition [6] 4.87% | RAM network inhibition [7] 9.03%

COC(=O)C1=CN(CCCN2CCCC2=O)C=C(C(=O)OC)C1c1ccccc1C(F)(F)F
inactive: growth inhibition [1] -10% | growth inhibition [2] 1.3% | viability increase [3] -6.27% | viability [4] 39.6% | viability [5] 35.7% | inhibition [6] 0.125% | RAM network inhibition [7] 1.94%

NC(=O)CCc1c[nH]c2ccccc12
inactive: growth inhibition [1] -1.2% | growth inhibition [2] -4.15% | viability increase [3] -3.35% | viability [4] 91% | viability [5] 94.2% | inhibition [6] 2.47% | RAM network inhibition [7] 5.98%

CN(C)c1nc2c(c(=O)[nH]c(=O)n2C)n1Cc1ccc(F)cc1
inactive: growth inhibition [1] -2.72% | growth inhibition [2] 6.59% | viability increase [3] -0.31% | viability [4] 107% | viability [5] 100% | inhibition [6] 1.74% | RAM network inhibition [7] 2.1%

Cc1ccc(S(=O)(=O)N2CCN(Cc3ccccc3C(F)(F)F)CC2)cc1
inactive: growth inhibition [1] -12.5% | growth inhibition [2] -27.7% | viability increase [3] -1.45% | viability [4] 78% | viability [5] 82.8% | inhibition [6] 0.92% | RAM network inhibition [7] 3.06%

Cn1c(=O)c2c(nc(SCCN3CCOCC3)n2Cc2ccc(Cl)cc2)n(C)c1=O
inactive: growth inhibition [1] -5.34% | growth inhibition [2] 16.6% | viability increase [3] -3.32% | viability [4] 87.8% | viability [5] 84.1% | inhibition [6] 2.31% | RAM network inhibition [7] -0.47%

CCOC(=O)/C=C/S(=O)(=O)c1ccc(NC(C)=O)cc1
inactive: growth inhibition [1] -24.4% | growth inhibition [2] -13.2% | viability increase [3] -7.51% | viability [4] 82.4% | viability [5] 93.5% | inhibition [6] 0.03% | RAM network inhibition [7] 5.29%

O=C(O)c1ccccc1SC1CC(=O)N(C2CCCCC2)C1=O (configuration not stated)
inactive: growth inhibition [1] -14.3% | growth inhibition [2] -1.75% | viability increase [3] -2.78% | viability [4] 90.7% | viability [5] 94.3% | inhibition [6] 1.17% | RAM network inhibition [7] 1.06%

CCN1CCN(Cc2ccc(NC(=O)CC3Oc4ccc(C)cc4NC3=O)cc2)CC1 (configuration not stated)
inactive: growth inhibition [1] -3.29% | growth inhibition [2] 1.68% | viability increase [3] -0.91% | viability [4] 93% | viability [5] 101% | inhibition [6] 0.29% | RAM network inhibition [7] 2.33%

c1csc(Cc2nc(-c3ccc(-n4cccc4)cc3)no2)c1
inactive: growth inhibition [1] -6.69% | growth inhibition [2] -14.7% | viability increase [3] -0.35% | viability [4] 106% | viability [5] 93.8% | inhibition [6] 3.12% | RAM network inhibition [7] 1.65%

O=C(O)C1CCCN1S(=O)(=O)c1cc(Cl)ccc1Cl (configuration not stated)
inactive: growth inhibition [1] -3.73% | growth inhibition [2] -6.05% | viability increase [3] 1.55% | viability [4] 92.5% | viability [5] 102% | inhibition [6] 0.535% | RAM network inhibition [7] 4.12%

COc1cc(N)ccc1Cc1ccc(N)cc1OC
inactive: growth inhibition [1] -5.34% | growth inhibition [2] -2.19% | viability increase [3] -4.54% | viability [4] 85.9% | viability [5] 90.8% | inhibition [6] -0.06% | RAM network inhibition [7] 6.85%

Cc1ccccc1N(CC(=O)NCCSCc1ccco1)S(C)(=O)=O
inactive: growth inhibition [1] -4.43% | growth inhibition [2] -7.72% | viability increase [3] -3.94% | viability [4] 93.1% | viability [5] 95.5% | inhibition [6] -0.58% | RAM network inhibition [7] 7.43%

Cc1ccc2oc(=O)c3cc(C(=O)NCc4ccco4)sc3c2c1
inactive: growth inhibition [1] -8.27% | growth inhibition [2] -8.27% | viability increase [3] -2.9% | viability [4] 102% | viability [5] 96.6% | inhibition [6] 3.86% | RAM network inhibition [7] 2.71%

CCCCC(CC)C(=O)NCCc1ccc(S(N)(=O)=O)cc1 (configuration not stated)
inactive: growth inhibition [1] -2.48% | growth inhibition [2] -4.13% | viability increase [3] -0.52% | viability [4] 93.2% | viability [5] 97.9% | inhibition [6] 1% | RAM network inhibition [7] -0.82%

CCC(C)NC(=O)CNC(=O)Cn1c(C)cc2ccccc2c1=O (configuration not stated)
inactive: growth inhibition [1] -4.49% | growth inhibition [2] -8.84% | viability increase [3] -2.27% | viability [4] 102% | viability [5] 94.2% | inhibition [6] 0.04% | RAM network inhibition [7] 4.72%

Nc1[nH]nc2nc(N3CCOCC3)nc(-c3ccccc3)c12
inactive: growth inhibition [1] -7.04% | growth inhibition [2] 4.65% | viability increase [3] -4.39% | viability [4] 88.2% | viability [5] 88.3% | inhibition [6] 2.38% | RAM network inhibition [7] 1.55%

Nc1nonc1-n1nncc1-c1ccccc1
inactive: growth inhibition [1] -8.35% | growth inhibition [2] -13.6% | viability increase [3] -1.04% | viability [4] 92.4% | viability [5] 96.7% | inhibition [6] 1.67% | RAM network inhibition [7] 1.25%

CCC(=O)Nc1c(C)cc(C)cc1Cl
inactive: growth inhibition [1] -12.5% | growth inhibition [2] -10.9% | viability increase [3] -0.97% | viability [4] 92.7% | viability [5] 96.4% | inhibition [6] 1.44% | RAM network inhibition [7] 0.83%

CCOC(=O)c1ccn(-c2nc(-c3ccco3)cc(C(F)(F)F)n2)n1
inactive: growth inhibition [1] -8.11% | growth inhibition [2] 6.16% | viability increase [3] 1.27% | viability [4] 106% | viability [5] 97.8% | inhibition [6] -0.505% | RAM network inhibition [7] 4.89%

Cn1c(CNC(=O)c2ccc(F)cc2)nc2ccccc21
inactive: growth inhibition [1] -0.44% | growth inhibition [2] -5.71% | viability increase [3] -2.48% | viability [4] 99.5% | viability [5] 102% | inhibition [6] 0.325% | RAM network inhibition [7] 3.67%

Cc1ccc(C)c(N2CCN(C(=O)c3cc4ccccc4oc3=O)CC2)c1
inactive: growth inhibition [1] -11.6% | growth inhibition [2] -15.9% | viability increase [3] 1.72% | viability [4] 100% | viability [5] 95.5% | inhibition [6] 1.18% | RAM network inhibition [7] 3.38%

COc1ccccc1Cc1nc(-c2ccc(Br)o2)no1
inactive: growth inhibition [1] -0.335% | growth inhibition [2] 6.17% | viability increase [3] -3.52% | viability [4] 97.4% | viability [5] 85.8% | inhibition [6] 2.08% | RAM network inhibition [7] 5.63%

CCOC(=O)c1cccc(NC(=O)Cn2cc3c(n2)CCC(C)C3)c1 (configuration not stated)
inactive: growth inhibition [1] 4.72% | growth inhibition [2] 17.6% | viability increase [3] -0.48% | viability [4] 101% | viability [5] 92.3% | inhibition [6] 1.12% | RAM network inhibition [7] 0.81%

O=C(NCc1ccncc1)C(F)(F)C(F)(F)C(=O)NCc1ccncc1
inactive: growth inhibition [1] -0.215% | growth inhibition [2] -3.65% | viability increase [3] -1.87% | viability [4] 93.9% | viability [5] 85.4% | inhibition [6] 1.33% | RAM network inhibition [7] 1.22%

CCOC(=O)CC1=C(C#N)C(c2cccnc2)C(C(=O)OCC)=C(N)O1 (configuration not stated)
inactive: growth inhibition [1] -0.965% | growth inhibition [2] -12.4% | viability increase [3] -3.12% | viability [4] 104% | viability [5] 99.6% | inhibition [6] 1.98% | RAM network inhibition [7] 8.18%

c1ccc2c(c1)CCN(c1nc3ccccc3n3cnnc13)C2
inactive: growth inhibition [1] -1.93% | growth inhibition [2] 10.2% | viability increase [3] -8.63% | viability [4] 65.1% | viability [5] 68.9% | inhibition [6] 0.5% | RAM network inhibition [7] -0.31%

COc1cccc(C2c3c(oc4cc(C)c(C)cc4c3=O)C(=O)N2CCCN(C)C)c1 (configuration not stated)
inactive: growth inhibition [1] -8.88% | growth inhibition [2] 0.12% | viability increase [3] -3.94% | viability [4] 93.6% | viability [5] 94.6% | inhibition [6] 0.885% | RAM network inhibition [7] 1.83%
